Molecules are shown by their SMILES.

This passage reports Ratio and k cat results from ChEMBL document CHEMBL1144404, “Aminoimidazolylmethyluracil analogues as potent inhibitors of thymidine phosphorylase and their bioreductive nitroimidazolyl prodrugs” (J Med Chem, 2005).

The target of test [1] is Thymidine phosphorylase (Escherichia coli K-12) (UniProt P07650). Nature of the test: Ratio of Kcat to Km for Escherichia coli thymidine phosphorylase. The method, boiled down: (§1)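 Continuous UV assay at 355 nm and 25 °C in 0.2 mL of 0.1 M potassium phosphate pH 7.4, using recombinant E. coli TP (ca. 0.00883 units per assay) added to start the reaction. Substrate is thymidine or 5-nitro-2'-deoxyuridine; phosphorolysis to 5-nitrouracil followed (εM 13300 M-1 cm-1 for substrate).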
Thymidine phosphorylase (Escherichia coli K-12), sequence (P07650 whole entry, looked up): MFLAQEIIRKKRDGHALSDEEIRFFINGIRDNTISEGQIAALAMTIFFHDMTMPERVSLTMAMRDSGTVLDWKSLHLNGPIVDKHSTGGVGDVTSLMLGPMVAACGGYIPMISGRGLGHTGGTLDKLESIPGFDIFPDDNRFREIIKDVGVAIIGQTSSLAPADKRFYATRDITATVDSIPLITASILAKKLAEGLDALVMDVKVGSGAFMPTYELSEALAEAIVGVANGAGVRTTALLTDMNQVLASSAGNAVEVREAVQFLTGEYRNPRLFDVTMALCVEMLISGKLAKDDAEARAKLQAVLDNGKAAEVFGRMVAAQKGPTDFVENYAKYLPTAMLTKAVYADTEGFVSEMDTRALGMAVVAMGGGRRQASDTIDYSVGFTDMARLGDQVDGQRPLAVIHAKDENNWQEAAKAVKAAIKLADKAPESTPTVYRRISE

Test [2] has the same target. Description: Catalytic constant against Escherichia coli thymidine phosphorylase. Put shortly:
as §1

In test [3] the target is T1, Thymidine phosphorylase (Homo sapiens) (UniProt P19971).
T1 sequence (whole entry): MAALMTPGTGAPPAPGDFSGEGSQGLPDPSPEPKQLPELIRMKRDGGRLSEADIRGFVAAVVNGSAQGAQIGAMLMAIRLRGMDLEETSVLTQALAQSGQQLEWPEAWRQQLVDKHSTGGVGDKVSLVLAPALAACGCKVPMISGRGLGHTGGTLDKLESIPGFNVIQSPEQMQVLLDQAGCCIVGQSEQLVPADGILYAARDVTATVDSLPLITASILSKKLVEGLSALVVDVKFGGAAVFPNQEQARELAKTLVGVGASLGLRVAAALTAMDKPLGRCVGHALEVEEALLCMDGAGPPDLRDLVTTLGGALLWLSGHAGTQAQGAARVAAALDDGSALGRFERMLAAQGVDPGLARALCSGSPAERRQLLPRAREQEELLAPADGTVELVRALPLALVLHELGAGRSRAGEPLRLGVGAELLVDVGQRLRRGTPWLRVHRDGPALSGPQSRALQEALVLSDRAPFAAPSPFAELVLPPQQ
Description: Ratio of Kcat to Km against human thymidine phosphorylase. Put shortly:
(§2)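 Recombinant human TP expressed in V79 Chinese hamster cells, 0.065 absorbance unit per assay. Continuous spectrophotometric assay at 355 nm, 25 °C, 0.1 M phosphate buffer pH 7.4, 0.2 mL total volume, with 5-nitro-2'-deoxyuridine as substrate; kinetic constants from initial rates.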

For test [4], the target named is T1, Thymidine phosphorylase (Homo sapiens). Nature of the test: Catalytic constant against human thymidine phosphorylase. Put shortly: as §2

As for `Cc1cn([C@H]2C[C@H](O)[C@@H](CO)O2)c(=O)[nH]c1=O`, the Ratio in test [1] came out at 7.4e+06 M⁻¹ s⁻¹. This molecule also had a k cat in test [2] of 1770 s⁻¹.

Take `O=c1[nH]c(=O)n([C@H]2C[C@H](O)[C@@H](CO)O2)cc1[N+](=O)[O-]`: the figures for the Ratio in test [3] and in test [1] were 18000 M⁻¹ s⁻¹ and 87000 M⁻¹ s⁻¹, respectively. Also, the values for the k cat in test [4] and in test [2] were 2.88 s⁻¹ and 20 s⁻¹, respectively.
